Reference: paper PMC6315297 (AIDS (London, England), 2013)
Peptide text beside a SMILES is read from it.

Target: HLA-A*68:02 (Homo sapiens, UniProt P04439, A269V/D140Y/D185E/E176V/E277Q/E87N/F33Y/G231S/I121R/I166T/I218V/L180W/L300P/L318F/N151K/P208A/P217A/Q86R/R138H/R169H/S129P/T345S/V36M)
Experiment: HLA peptide binding assay
Outline: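 Recombinant biotinylated HLA-A*68:02 heavy chain diluted to 2 nM in a mix of 30 nM β2m and peptide, folded 48 h at 18°C. Folded complexes detected by AlphaScreen with streptavidin donor beads and acceptor beads carrying the conformation-dependent anti-HLA-I antibody W6/32. Beads at final 5 μg/mL, incubated overnight at 18°C. Plates equilibrated to reader temperature 1 h before reading.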

`CC(C)[C@H](NC(=O)[C@H](Cc1ccc(O)cc1)NC(=O)[C@H](Cc1ccccc1)NC(=O)[C@@H](NC(=O)[C@@H](N)CCC(=O)O)[C@@H](C)O)C(=O)N[C@@H](CC(=O)O)C(=O)NCC(=O)N[C@@H](C)C(=O)O` [ETFYVDGA] (H-ETFYVDGA-OH) showed a Kd of 2 nM.
